ChEMBL document CHEMBL1153008, “Synthesis and antitubercular activity of novel 4-substituted imidazolyl-2,6-dimethyl-N3,N5-bisaryl-1,4-dihydropyridine-3,5-dicarboxamides” (2009)
≈ marks a conversion by molar mass, not a printed value.

Columns and labels:
Assay type in all cases: functional
[1] = test system: Mycobacterium tuberculosis; test: Antitubercular activity against Mycobacterium tuberculosis H37Rv ATCC 27294 after 21 days by agar proportion method; details: H37Rv ATCC 27294, 504 h
Method in brief: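 Agar proportion method on Middlebrook 7H10 tubes against rifampicin/isoniazid-susceptible H37Rv. Inoculum: 4–7 day 7H9 broth culture at 37 °C, adjusted to McFarland no. 1, then diluted 10^-2 and 10^-4; 0.1 mL per tube. Incubated 21 days at 37 °C under 5–7% CO2. Colonies counted and compared with drug-free control. Two independent measurements.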

[2] = Cytotoxicity against human Kga1 cells by MTT assay
[3] = test system: HeLa; test: Cytotoxicity against human HeLa cells by MTT assay
[4] = test system: Jurkat; test: Cytotoxicity against human Jurkat cells by MTT assay
[5] = test system: Raji; test: Cytotoxicity against human Raji cells by MTT assay

SMILES	MIC [1]	IC30 [2]	IC30 [3]	IC30 [4]	IC30 [5]
CSc1ncc(C2C(C(=O)Nc3ccc(Cl)cc3)=C(C)NC(C)=C2C(=O)Nc2ccc(Cl)cc2)n1Nc1ccccc1	> 16 µg/mL	–	–	–	–
CSc1ncc(C2C(C(=O)Nc3ccc(Br)cc3)=C(C)NC(C)=C2C(=O)Nc2ccc(Br)cc2)n1Nc1ccccc1	> 16 µg/mL	–	–	–	–
CSc1ncc(C2C(C(=O)Nc3ccccc3Cl)=C(C)NC(C)=C2C(=O)Nc2ccccc2Cl)n1Nc1ccccc1	> 16 µg/mL	> 100 µg/mL	> 100 µg/mL	7.76 µg/mL (≈ 12.5 µM)	43.6 µg/mL (≈ 70.5 µM)
NNC(=O)c1ccncc1 [ISONIAZID]	0.2 µg/mL (≈ 1.46 µM)	–	–	–	–
CSc1ncc(C2C(C(=O)Nc3cccnc3)=C(C)NC(C)=C2C(=O)Nc2cccnc2)n1Cc1ccccc1	–	27.5 µg/mL (≈ 49.9 µM)	91.2 µg/mL (≈ 165 µM)	37.1 µg/mL (≈ 67.3 µM)	75.8 µg/mL (≈ 137 µM)
CO[C@H]1/C=C/O[C@@]2(C)Oc3c(C)c(O)c4c(O)c(c(/C=N/N5CCN(C)CC5)c(O)c4c3C2=O)NC(=O)/C(C)=C\C=C\[C@H](C)[C@H](O)[C@@H](C)[C@@H](O)[C@@H](C)[C@H](OC(C)=O)[C@@H]1C [RIFAMPIN]	1 µg/mL (≈ 1.22 µM)	–	–	–	–
CSc1ncc(C2C(C(=O)Nc3ccccn3)=C(C)NC(C)=C2C(=O)Nc2ccccn2)n1Cc1ccccc1	–	19.1 µg/mL (≈ 34.5 µM)	> 100 µg/mL	43.6 µg/mL (≈ 79.1 µM)	60.2 µg/mL (≈ 109 µM)
CSc1ncc(C2C(C(=O)Nc3cccc(Cl)c3)=C(C)NC(C)=C2C(=O)Nc2cccc(Cl)c2)n1Nc1ccccc1	> 16 µg/mL	–	–	–	–
CSc1ncc(C2C(C(=O)Nc3ccc(Cl)cc3)=C(C)NC(C)=C2C(=O)Nc2ccc(Cl)cc2)n1Cc1ccccc1	–	58.9 µg/mL (≈ 95.2 µM)	> 100 µg/mL	12.3 µg/mL (≈ 19.9 µM)	85.1 µg/mL (≈ 138 µM)
CSc1ncc(C2C(C(=O)Nc3ccccn3)=C(C)NC(C)=C2C(=O)Nc2ccccn2)n1Nc1ccccc1	> 16 µg/mL	> 100 µg/mL	67.6 µg/mL (≈ 122 µM)	13.5 µg/mL (≈ 24.4 µM)	> 100 µg/mL
CSc1ncc(C2C(C(=O)Nc3cccc(Cl)c3)=C(C)NC(C)=C2C(=O)Nc2cccc(Cl)c2)n1Cc1ccccc1	–	26.3 µg/mL (≈ 42.5 µM)	> 100 µg/mL	47.9 µg/mL (≈ 77.4 µM)	69.2 µg/mL (≈ 112 µM)
COc1cccc2c1C(=O)c1c(O)c3c(c(O)c1C2=O)C[C@@](O)(C(=O)CO)C[C@@H]3O[C@H]1C[C@H](N)[C@H](O)[C@H](C)O1 [DOXORUBICIN]	–	–	–	2.13 µg/mL (≈ 3.92 µM)	1.51 µg/mL (≈ 2.78 µM)
CSc1ncc(C2C(C(=O)Nc3cccnc3)=C(C)NC(C)=C2C(=O)Nc2cccnc2)n1Nc1ccccc1	> 16 µg/mL	–	–	–	–
